Test results from paper PMC6214802 (Molecular microbiology, 2018).
Read-outs that look alike come from different tables or passages of the source.

Columns and labels:
[1] = tested on: VcAer2/BT3388 cells; test: Behavioral assay; type: cell-based, E. coli; details: full-length VcAer2; 200 µM or 1 mM IPTG; with or without 25 µg ml^−1 ALA
Method in brief: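 Full-length receptor expressed in chemoreceptorless E. coli BT3388 grown at 30 °C in tryptone broth with 0.5 µg ml−1 thiamine (± 25 µg ml−1 ALA). Induced at OD600 0.2–0.25 for 2 h with 200 µM or 1 mM IPTG. Gas perfusion chamber toggled between air (20.9% O2) and N2. For CO, 30 s N2 then 10 s CO (>99%). Percent tumbling scored for all motile cells per field at 800×. Repeated ≥2 times on ≥2 occasions.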

[2] = biological target: VcAer2 [165–678]; test: O2 and CO titrations of purified VcAer2 [165–678]; type: binding, Vibrio cholerae; details: read-out: Kd(CO)
Method in brief: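 Truncated receptor was expressed in E. coli BT3388 in LB Lennox with 0.5 µg ml−1 thiamine and 25 µg ml−1 ALA, induced with 600 µM IPTG, then Ni-NTA purified. Heme content was assessed on 5 µM purified protein. Kd(O2) and Kd(CO) came from linear interpolation between unliganded Fe2+ and liganded (Fe2+-O2, Fe2+-CO) absorption spectra. Averaged over 2–8 experiments and rounded to whole numbers.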

[3] = biological target: PaPAS (Pseudomonas aeruginosa Aer2 PAS domain); details: read-out: Kd(CO), ref Garcia et al., 2017; cited from earlier work
[4] = biological target: VcAer2 PAS1 [38–157]; test: O2 and CO titrations of purified PAS1 peptide; type: binding, Vibrio cholerae; details: read-out: Kd(CO); PAS1 [38–157] peptide
Method in brief: (§1)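 PAS1 [38–157] or PAS2 [165–282] peptides came from E. coli BT3388 grown in LB Lennox with 0.5 µg ml−1 thiamine and 25 µg ml−1 ALA, induced with 600 µM IPTG and Ni-NTA purified. Heme-bound protein was quantified by pyridine hemochrome assay to standardize PAS-heme concentration. Kd(O2) and Kd(CO) were estimated by linear interpolation between unliganded Fe2+ and Fe2+-O2 or Fe2+-CO spectra. Averaged over 2–8 experiments, rounded to whole numbers.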

[5] = tested on: PaAer2/BT3388 cells; details: PaAer2 in E. coli; ref Watts et al., 2011; cited from earlier work
[6] = tested on: PAS1 [38–157] mutant peptides; test: Gas binding to purified PAS1 [38–157] mutant peptides; set-up: species or system Vibrio cholerae
[7] = tested on: PAS2 [165–282] W276 mutant peptides; test: Gas binding to purified PAS2 [165–282] W276 mutant peptides; set-up: species or system Vibrio cholerae; details: PAS2 peptides containing W276C, L and V
[8] = biological target: VcAer2 PAS2 [165–282]; test: O2 and CO titrations of purified PAS2 peptide; type: binding, Vibrio cholerae; details: read-out: Kd(CO); PAS2 [165–282] peptide
Method in brief: as §1

[9] = biological target: V. cholerae Aer2 PAS1 [1–164] peptide (V. cholerae O1 JBK 70); test: SEC
[10] = biological target: V. cholerae Aer2 PAS1 [38–157] peptide (V. cholerae O1 JBK 70); test: SEC
[11] = biological target: V. cholerae Aer2 PAS1 [38–157] peptide (V. cholerae O1 JBK 70); test: SEC; remark: listed apart in the source
[12] = biological target: V. cholerae Aer2 PAS2 [165–282] peptide (V. cholerae O1 JBK 70); test: SEC
[13] = biological target: V. cholerae Aer2 PAS2 [165–282] peptide (V. cholerae O1 JBK 70); test: SEC; remark: listed apart in the source
[14] = biological target: V. cholerae Aer2 PAS 1–2 [1–282] peptide (V. cholerae O1 JBK 70); test: SEC

Molecule: [C-]#[O+] [CO, carbon monoxide]
- behavioral response to gas [1]: did not respond
- Kd [2]: 2 µM
- Kd [3]: 2 µM
- Kd [4]: 7 µM
- cells tumbling in the presence of gas [5]: ~ 98%
- CO binding affinity relative to WT ([6]; PAS1-W151C, F, G, P, S, T and V): WT affinities
- CO binding affinity relative to WT ([6]; PAS1-W151L): WT affinities
- CO binding affinity relative to WT ([6]; PAS1-Y119L): WT O2 and CO affinities
- CO binding ([6]; PAS1-Y119L/W151L): bound heme and CO
- CO binding [7]: bound CO
- Kd [8]: 5 µM

Molecule: V. cholerae Aer2 PAS1 [1–164] peptide (domain or fragment)
- stoichiometry N [9]: 2

Molecule: V. cholerae Aer2 PAS1 [38–157] peptide (domain or fragment)
- stoichiometry N [10]: 2
- stoichiometry N [11]: 2

Molecule: V. cholerae Aer2 PAS2 [165–282] peptide (domain or fragment)
- stoichiometry N [12]: 2
- stoichiometry N [13]: 2

Molecule: V. cholerae Aer2 PAS 1–2 [1–282] peptide (domain or fragment)
- stoichiometry N [14]: 2
